Assay results gathered from unrelated publications.
Protocols differ between the studies behind these lines.
BCHE: Cholinesterase (BCHE, Equus caballus, UniProt P81908)
PTGS1: Prostaglandin G/H synthase 1 (PTGS1, Ovis aries, UniProt P05979)
Ar: Androgen receptor (Ar, Rattus norvegicus, UniProt P15207)
AGTR2: Type-2 angiotensin II receptor (AGTR2, Homo sapiens, UniProt P50052)

With Cn1cc(-c2cc(F)cc(N3CCn4c(cc5c4CCCC5)C3=O)c2CO)cc(Nc2ccc(N3CCN(C4COC4)CC3)cn2)c1=O the inhibition was -12% (Dual specificity mitogen-activated protein kinase kinase 3 (MAP2K3, Homo sapiens, UniProt P46734); enzyme activity; inhibitor; 0.1 µM).
The inhibition of COc1ccc2[nH]cc(CCN3Cc4cc(OC)c(OC)cc4C3=O)c2c1 is reported as 19% (BCHE; enzyme activity; inhibitor; Ellman; 1 µM).
With NS(=O)(=O)c1ccc(-c2ncccc2-c2nc3ccccc3s2)cc1 the inhibition was 0% (PTGS1; enzyme activity; inhibitor; absorbance; 10 µM).
With COc1cc2c(cc1OC)C(=O)N(Cc1ccncc1)C2 the inhibition was -0.7% (BCHE; enzyme activity; inhibitor; Ellman; 1 µM).
The inhibition of Cc1ccc(-c2nc3ccccc3s2)c(-c2ccc(O)cc2)c1 is reported as 8.4% (PTGS1; enzyme activity; inhibitor; absorbance; 10 µM).
The inhibition of Cn1cc(-c2cccc(N3CCc4c(sc5c4CC(C)(C)C5)C3=O)c2CO)cc(Nc2ccncn2)c1=O is reported as 6% (Serine/threonine-protein kinase MRCK alpha (CDC42BPA, Homo sapiens, UniProt Q5VT25); enzyme activity; inhibitor; 1 µM).
For CC(C)N1CCC[C@H]1CNC(=O)c1cn(C2CCCC2)c(=O)c2c1c1ccccc1n2C, the inhibition was 11% (Ar; ligand displacement; radioligand; 10 µM).
With CCCCCCCCCCCC(=O)OC[C@@H](COP(=O)(O)OCCNC(=O)c1ccc(Cn2c(=O)[nH]c3c(N)nc(OCCOC)nc32)cc1)OC(=O)CCCCCCCCCCC the inhibition was 55% (Ar; ligand displacement; radioligand; 10 µM).
The inhibition of COc1cc2c(cc1OC)C(=O)N(Cc1n[nH]c3ccccc13)C2 is reported as -2.7% (BCHE; enzyme activity; inhibitor; Ellman; 1 µM).
The inhibition of CN(C)Cc1ccc(-c2nc3ccccc3s2)c(-c2ccc(O)cc2)c1 is reported as 14.2% (PTGS1; enzyme activity; inhibitor; absorbance; 10 µM).
C#Cc1n[nH]c2c(-c3cn(C(C)c4ccccn4)c(=O)[nH]c3=O)cc(F)cc12 (centres unmarked) gave an inhibition of 11.2% (Serine/threonine-protein kinase MARK1 (MARK1, Homo sapiens, UniProt Q9P0L2); enzyme activity; inhibitor; 1 µM).
Cc1ccc(-c2nc3ccccc3s2)c(-c2ccc(S(C)(=O)=O)cc2)c1 has an inhibition of 9.7% (PTGS1; enzyme activity; inhibitor; absorbance; 10 µM).
The inhibition of C[C@H](C(=O)N[C@H]1COc2ccccc2[C@@H]1S(C)(=O)=O)c1ccc(F)cc1 is reported as 4% (AGTR2; cell-free assay; 10 µM).
The inhibition of COc1cc2c(cc1OC)C(=O)N(CC1CCN(Cc3ccccn3)CC1)C2 is reported as 5.4% (BCHE; enzyme activity; inhibitor; Ellman; 1 µM).
Nc1ccc(-c2ccccc2)c(-c2nc3ccccc3s2)c1 gave an inhibition of 59.1% (PTGS1; enzyme activity; inhibitor; absorbance; 10 µM).
COc1ccc(S(=O)(=O)N2CCCCC2)cc1C has an inhibition of < 30% (AGTR2; ligand displacement; radioligand; 10 µM).
The inhibition of O=C(Nc1cccnn1)N1CCN([C@@H]2CCOc3cc(C(F)(F)F)ccc32)CC1 is reported as 0% (AGTR2; cell-free assay; 20 µM).
COc1cc2c(cc1OC)C(=O)N(CC1CCN(Cc3ccc(F)nc3)CC1)C2 has an inhibition of -4.8% (BCHE; enzyme activity; inhibitor; Ellman; 1 µM).
For CN(C)Cc1ccc(-c2nc3ccccc3s2)c(-c2cccc(O)c2)c1, the inhibition was 30.7% (PTGS1; enzyme activity; inhibitor; absorbance; 10 µM).
For COc1cc2c(cc1OC)C(=O)N(Cc1cccc(N3CCCCC3)n1)C2, the inhibition was 4.8% (BCHE; enzyme activity; inhibitor; Ellman; 1 µM).
Cc1ccc(-c2nc3ccccc3s2)c(-c2cccc(O)c2)c1 has an inhibition of 11.7% (PTGS1; enzyme activity; inhibitor; absorbance; 10 µM).
With COc1cc2c(cc1OC)C(=O)N(CCc1c[nH]c3ccccc13)C2 the inhibition was 0.7% (BCHE; enzyme activity; inhibitor; Ellman; 1 µM).
Cc1ncc(C)n2nc(/C=C/c3nc(N4CCCC4)cc(N4CCOCC4)n3)nc12 gave an inhibition of 15% (cGMP-inhibited 3',5'-cyclic phosphodiesterase 3B (PDE3B, Homo sapiens, UniProt Q13370); enzyme activity; inhibitor; 10 µM).
